Experimental data reported in ChEMBL document CHEMBL5236612, “Heterobivalent Inhibitors of Acetyl-CoA Carboxylase: Drug Target Residence Time and Time-Dependent Antibacterial Activity” (J Med Chem, 2022).
In brackets after ≈: the same amount, converted by molar mass. Activity calls are given as the source filed them. The calls are words filed in the database; no cut-off is given here.

Key:
[1] = tested on: Escherichia coli; test: Antibacterial activity against tolC knockout Escherichia coli incubated for 24 hrs in presence of PMBN by microbroth dilution method; format: functional
[2] = tested on: Escherichia coli; test: Antibacterial activity against tolC knockout Escherichia coli incubated for 24 hrs by microbroth dilution method; format: functional
[3] = tested on: Escherichia coli; test: Antibacterial activity against acrAB knockout Escherichia coli MG1655 incubated for 24 hrs in presence of PMBN by microbroth dilution method; format: functional
[4] = Inhibition of Escherichia coli ACC expressed in Escherichia coli BL21(DE3) pLysS incubated for 45 mins in presence of ATP and acetyl coA by fluorescence polarization assay
Method in brief: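 E. coli BC (1 nM), biotinylated BCCP (2 nM) and CT (1 nM), His-tag purified then size-exclusion purified, preincubated with inhibitor in 100 mM HEPES pH 8.0, 15 mM KHCO3, 20 mM MgCl2. ADP detected by Transcreener fluorescence polarization; Morrison fit for Ki when tight binding; triplicate.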

[5] = tested on: Escherichia coli; test: (§1) Displacement of 11-(4-(22-(2,4-dibromo-3-(2,7-diaminopyrido[2,3-d]pyrimidin-6-yl)phenoxy)-5,8,11,14,17,20-hexaoxadocos-1-yl)-1H-1,2,3-triazol-1-yl)-N-((1S)-3-(((2S)-3-methyl-1-((3R,4S)-4-methyl-2,5-dioxopyrrolidin-3-yl)-1-oxobutan-2-yl)amino)-3-oxo-1-phenylpropyl)undecanamide from Escherichia coli ACC expressed in Escherichia coli BL21(DE3) pLysS at 50 uM preincubated for 1 hr in presence of Moiramide-B followed by compound addition by LC-MS/MS method
Method in brief: (§2)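 Purified E. coli ACC (1 μM), in 100 mM HEPES pH 8.0 with 15 mM KHCO3 and 20 mM MgCl2, was held 1 h at 22 °C with equimolar heterobivalent inhibitor. Competitor was then added: 100 μM of one warhead alone, or 50 μM each of both warheads together. At timed points, aliquots were spun through G-25 gel filtration columns in 10 mM ammonium formate pH 8.0. Flow-through was denatured in 50% MeCN and bound inhibitor quantified by LC-MS/MS. Dissociation rate came from a single-exponential fit.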

[6] = tested on: Escherichia coli; test: Antibacterial activity against Escherichia coli harbouring TolC-deficient mutant assessed as post antibiotic effect by measuring time required for increase in 1 log10 CFU/ml of bacteria at 32 times MIC incubated for 1 hr followed by compound washout and measured for 16 hrs; format: functional
[7] = tested on: Escherichia coli; test: Antibacterial activity against Escherichia coli harbouring TolC-deficient mutant assessed as post antibiotic effect by measuring time required for increase in 1 log10 CFU/ml of bacteria at 16 times MIC incubated for 1 hr followed by compound washout and measured for 16 hrs; format: functional
[8] = tested on: Escherichia coli; test: as §1, with “6-(2,6-dibromophenyl)pyrido[2,3-d]pyrimidine-2,7-diamine” for “Moiramide-B”; method in brief: as §2
[9] = tested on: Escherichia coli; test: as §1, with “100” for “50”, “hr” for “hr in presence of Moiramide-B”; method in brief: as §2
[10] = tested on: Escherichia coli; test: Antibacterial activity against Escherichia coli K12 incubated for 24 hrs by microbroth dilution method; format: functional
[11] = tested on: Escherichia coli; test: Antibacterial activity against Escherichia coli harbouring TolC-deficient mutant assessed as post antibiotic effect by measuring time required for increase in 1 log10 CFU/ml of bacteria at 8 times MIC incubated for 1 hr followed by compound washout and measured for 16 hrs; format: functional
[12] = tested on: Escherichia coli; test: Antibacterial activity against acrAB knockout Escherichia coli MG1655 incubated for 24 hrs by microbroth dilution method; format: functional
[13] = tested on: Escherichia coli; test: Antibacterial activity against Escherichia coli incubated for 24 hrs in presence of PMBN by microbroth dilution method; format: functional
[14] = tested on: Escherichia coli; test: Additive antibacterial activity against Escherichia coli harbouring TolC-deficient mutant assessed as fractional inhibitory concentration index; format: functional
Method in brief: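 Checkerboard MIC of two compounds combined against tolC-knockout E. coli, without PMBN; FIC index derived from combination MICs.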

[15] = tested on: Escherichia coli; test: Synergistic antibacterial activity against Escherichia coli harbouring TolC-deficient mutant assessed as fractional inhibitory concentration index at […] in presence of PMBN; format: functional; details: dose 0.025 µM
[16] = Inhibition of Escherichia coli ACC expressed in Escherichia coli BLR(DE3) cells
[17] = Inhibition of Escherichia coli biotin carboxylase in presence of ATP and NADH by UV-Vis spectrophotometric assay
[18] = Inhibition of Escherichia coli ACC incubated for 5 mins
Method in brief: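 ACC reconstituted from 1 nM BC, 2 nM biotinylated BCCP and 1 nM CT (His-tagged E. coli proteins) in 100 mM HEPES pH 8.0 with 15 mM KHCO3 and 20 mM MgCl2. Enzyme was mixed with inhibitor or DMSO, and reactions were started with 10 μM ATP and 200 μM acetyl-CoA. ADP formed was read by Transcreener fluorescence polarization after a 45 min endpoint.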

SMILES: C#CCCCCOCCOCCOCCOCCOCCOCCOCCOCCOCCOCCOCCOCCOCCOCCOCCOCCOCCOCCOc1ccc(Br)c(-c2cc3cnc(N)nc3nc2N)c1Br
- MIC [1]: 12.5 µM
- MIC [2]: > 25 µM
- MIC [3]: > 25 µM
- IC50 [4]: 126 nM

SMILES: CC(C)[C@H](NC(=O)C[C@H](NC(=O)CCCCCCCCCCn1cc(CCCCOCCOCCOCCOCCOCCOCCOc2cc(Br)c(-c3cc4cnc(N)nc4nc3N)c(Br)c2)nn1)c1ccccc1)C(=O)[C@@H]1C(=O)NC(=O)[C@H]1C
- MIC [1]: 0.78 µM
- MIC [2]: 6.25 µM (≈ 8.28 µg/mL)
- MIC [3]: > 25 µM
- IC50 [4]: 3.53 nM

SMILES: CC(C)[C@H](NC(=O)C[C@H](NC(=O)CCCCCCCCCCn1cc(CCCCOc2ccc(Br)c(-c3cc4cnc(N)nc4nc3N)c2Br)nn1)c1ccccc1)C(=O)[C@@H]1C(=O)NC(=O)[C@H]1C
- Activity [5]: Active
- MIC [1]: 0.78 µM
- PAE [6]: 3.8 h
- PAE [7]: 2.2 h
- Activity [8]: Active
- MIC [3]: 12.5 µM
- Activity [9]: inactive
- MIC [10]: > 25 µM
- IC50 [4]: 1.81 nM
- PAE [11]: 1.9 h

SMILES: CC(C)[C@H](NC(=O)C[C@H](NC(=O)CCCCCCCCCCn1cc(CCCCOCCOCCOCCOCCOCCOCCOCCOCCOCCOCCOCCOCCOCCOCCOCCOc2ccc(Br)c(-c3cc4cnc(N)nc4nc3N)c2Br)nn1)c1ccccc1)C(=O)[C@@H]1C(=O)NC(=O)[C@H]1C
- Activity [5]: Active
- MIC [1]: 1.56 µM
- PAE [6]: 4.6 h
- PAE [7]: 3.8 h
- Activity [8]: Active
- MIC [3]: 12.5 µM
- Activity [9]: inactive
- MIC [10]: > 25 µM
- Ki [4]: 0.33 nM
- PAE [11]: 1.9 h

SMILES: C#CCCCCOCCOCCOCCOCCOCCOCCOCCOCCOCCOc1ccc(Br)c(-c2cc3cnc(N)nc3nc2N)c1Br
- MIC [1]: 12.5 µM
- MIC [2]: 25 µM (≈ 22.2 µg/mL)
- MIC [3]: 15 µM
- MIC [10]: > 25 µM
- IC50 [4]: 98 nM

SMILES: C#CCCCCOc1ccc(Br)c(-c2cc3cnc(N)nc3nc2N)c1Br
- MIC [1]: 0.78 µM
- MIC [2]: 1.56 µM (≈ 0.766 µg/mL)
- MIC [3]: 0.78 µM
- MIC [12]: > 25 µM
- MIC [13]: 12.5 µM
- MIC [10]: > 25 µM
- IC50 [4]: ≤ 1 nM

SMILES: C/C=C/C=C/C(=O)N[C@@H](CC(=O)N[C@H](C(=O)[C@@H]1C(=O)NC(=O)[C@H]1C)C(C)C)c1ccccc1
- fractional inhibitory concentration index (FICI) [14]: 0.5
- MIC [1]: 0.1 µM
- MIC [2]: 1.56 µM (≈ 0.708 µg/mL)
- FIC [15]: 0.38
- Activity [8]: Active
- IC50 [16]: 6 nM
- MIC [3]: 0.39 µM
- Activity [9]: inactive
- MIC [12]: 25 µM (≈ 11.3 µg/mL)
- MIC [13]: 3.13 µM
- MIC [10]: > 25 µM
- IC50 [4]: 4.5 nM

SMILES: C#CCCCCOCCOCCOCCOc1ccc(Br)c(-c2cc3cnc(N)nc3nc2N)c1Br
- MIC [1]: 1.56 µM
- MIC [3]: 3.13 µM
- MIC [10]: > 25 µM
- IC50 [4]: 19 nM

SMILES: C#CCCCCOCCOCCOCCOCCOCCOCCOCCOCCOCCOCCOCCOCCOc1ccc(Br)c(-c2cc3cnc(N)nc3nc2N)c1Br
- MIC [2]: 25 µM (≈ 25.5 µg/mL)
- MIC [3]: > 25 µM
- MIC [10]: > 25 µM
- IC50 [4]: 82 nM

SMILES: CC(C)[C@H](NC(=O)C[C@H](NC(=O)CCCCCCCCCCN=[N+]=[N-])c1ccccc1)C(=O)[C@@H]1C(=O)NC(=O)[C@H]1C
- MIC [1]: 0.2 µM
- MIC [3]: 1.56 µM
- MIC [12]: > 25 µM
- MIC [13]: 12.5 µM
- MIC [10]: > 25 µM
- IC50 [4]: 74 nM

SMILES: C#CCCCCOCCOCCOCCOCCOCCOCCOc1ccc(Br)c(-c2cc3cnc(N)nc3nc2N)c1Br
- MIC [3]: 6.25 µM
- MIC [10]: > 25 µM
- IC50 [4]: 32 nM

SMILES: CC(C)[C@H](NC(=O)C[C@H](NC(=O)CCCCCCCCCCn1cc(CCCCOCCOCCOCCOCCOCCOCCOc2ccc(Br)c(-c3cc4cnc(N)nc4nc3N)c2Br)nn1)c1ccccc1)C(=O)[C@@H]1C(=O)NC(=O)[C@H]1C
- MIC [1]: 0.39 µM
- PAE [6]: 3.4 h
- PAE [7]: 1.7 h
- MIC [3]: 3.13 µM
- MIC [12]: > 25 µM
- MIC [13]: > 25 µM
- MIC [10]: > 25 µM
- Ki [4]: 0.25 nM
- PAE [11]: 1.7 h

SMILES: C#CCCCCOCCOCCOCCOCCOCCOCCOCCOCCOCCOCCOCCOCCOCCOCCOCCOc1ccc(Br)c(-c2cc3cnc(N)nc3nc2N)c1Br
- MIC [1]: 12.5 µM
- MIC [2]: 25 µM (≈ 28.8 µg/mL)
- MIC [3]: > 25 µM
- MIC [10]: > 25 µM
- IC50 [4]: 64 nM

SMILES: Nc1ncc2cc(-c3c(Br)cc(OCCO)cc3Br)c(N)nc2n1
- IC50 [17]: 730 nM

SMILES: CC(C)[C@H](NC(=O)C[C@H](NC(=O)CCCCCCCCCCn1cc(CCCCOCCOCCOCCOc2ccc(Br)c(-c3cc4cnc(N)nc4nc3N)c2Br)nn1)c1ccccc1)C(=O)[C@@H]1C(=O)NC(=O)[C@H]1C
- Activity [5]: Active
- MIC [1]: 0.78 µM
- PAE [6]: 2.6 h
- MIC [2]: 3.13 µM (≈ 3.73 µg/mL)
- PAE [7]: 1.2 h
- Activity [8]: Active
- MIC [3]: 6.25 µM
- Activity [9]: inactive
- MIC [10]: > 25 µM
- Ki [4]: 0.26 nM
- PAE [11]: 1 h

SMILES: CC(C)[C@H](NC(=O)C[C@H](NC(=O)CCCCCCCCCCn1cc(CCCCOCCOCCOCCOCCOCCOCCOCCOCCOCCOc2ccc(Br)c(-c3cc4cnc(N)nc4nc3N)c2Br)nn1)c1ccccc1)C(=O)[C@@H]1C(=O)NC(=O)[C@H]1C
- Activity [5]: Active
- MIC [1]: 0.78 µM
- PAE [6]: 3.4 h
- PAE [7]: 1.8 h
- Activity [8]: Active
- MIC [3]: 3.13 µM
- Activity [9]: inactive
- MIC [10]: > 25 µM
- Ki [4]: 0.31 nM
- PAE [11]: 1.2 h

SMILES: COc1ccc(Br)c(-c2cc3cnc(N)nc3nc2N)c1Br
- IC50 [17]: ≤ 250 nM

SMILES: C#CCCCCOCCOCCOCCOCCOCCOCCOc1cc(Br)c(-c2cc3cnc(N)nc3nc2N)c(Br)c1
- MIC [1]: > 25 µM
- MIC [3]: > 25 µM
- IC50 [4]: 849 nM

SMILES: Nc1ncc2cc(-c3c(Br)ccc(OCCO)c3Br)c(N)nc2n1
- IC50 [17]: 550 nM

SMILES: CC(C)[C@H](NC(=O)C[C@H](NC(=O)CCCCCCCCCCn1cc(CCCCOCCOCCOCCOCCOCCOCCOCCOCCOCCOCCOCCOCCOc2ccc(Br)c(-c3cc4cnc(N)nc4nc3N)c2Br)nn1)c1ccccc1)C(=O)[C@@H]1C(=O)NC(=O)[C@H]1C
- Activity [5]: Active
- MIC [1]: 1.56 µM
- PAE [6]: 3.6 h
- PAE [7]: 2.6 h
- Activity [8]: Active
- MIC [3]: 6.25 µM
- Activity [9]: inactive
- MIC [10]: > 25 µM
- Ki [4]: 0.18 nM
- PAE [11]: 2.1 h

SMILES: COc1cc(Br)c(-c2cc3cnc(N)nc3nc2N)c(Br)c1
- IC50 [17]: 1200 nM

SMILES: Nc1ncc2cc(-c3c(Br)cccc3Br)c(N)nc2n1
- Activity [5]: Active
- fractional inhibitory concentration index (FICI) [14]: 0.5
- MIC [2]: 1.56 µM (≈ 0.616 µg/mL)
- IC50 [18]: < 5 nM
- Activity [9]: inactive
